Laboratory results published in ChEMBL document CHEMBL3352156, “Endoplasmic reticulum stress suppressive compounds from the edible mushroom Mycoleptodonoides aitchisonii” (J Nat Prod, 2014).
The source made the active and inactive calls. No cut-off for these calls is given here.

Assays:
N2a [1] = assay: Protection against thapsigargin-induced ER-stress-dependent mouse Neuro2a cell death assessed as cell viability at > 50 uM after 24 hrs by MTT assay; assay type: functional, cell-based
Procedure, shortened: (§1)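 Neuro2a cells in D-MEM with 10% FBS, seeded at 2000 cells/well and grown 24 h. Pretreated 6 h with graded compound levels in serum-free D-MEM, then stressor added to final 0.5 μg/mL tunicamycin or 10 nM thapsigargin for 24 h. MTT 0.25 mg/mL for 2 h, stopped with SDS/DMF, A570. Viability as percent of untreated cells; TG mean ± SE, n = 10−12; Tukey–Kramer tests.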

N2a [2] = assay: Protection against tunicamycin-induced ER-stress-dependent mouse Neuro2a cell death assessed as cell viability after 24 hrs by MTT assay; assay type: functional, cell-based; procedure, shortened: as §1

Question: Which results are given for `OCC[C@H](O)[C@H](O)Cc1ccccc1`?
Answer: Activity (N2a [1]): Active; Activity (N2a [2]): inactive

Question: How did the Activity (N2a [1]) turn out when `CC1=C(C)C(C)(O)OC1=O` (stereo unspecified) was run?
Answer: Active

Question: What about the Activity (N2a [2]) of the same molecule?
Answer: inactive

Question: What does the source list for `CC1=C(CO)C(C)(O)OC1=O` (stereo unspecified)?
Answer: Activity (N2a [1]): Active; Activity (N2a [2]): inactive

Question: For `OCC[C@H](O)CCc1ccccc1`, which Activity (N2a [1]) is on record?
Answer: Active

Question: What about the Activity (N2a [2]) of the same molecule?
Answer: inactive

Question: What does the source list for `CC(=O)[C@@H]1COC(=O)[C@@H]1C`?
Answer: Activity (N2a [1]): inactive; Activity (N2a [2]): inactive

Question: Which results are given for `C[C@@H](O)[C@H]1COC(=O)[C@@H]1C`?
Answer: Activity (N2a [1]): Active; Activity (N2a [2]): inactive

Question: With `CC1=C(C(C)O)C(O)OC1=O` (stereo unspecified) as the molecule, how does the Activity (N2a [1]) read?
Answer: Active

Question: What about the Activity (N2a [2]) of the same molecule?
Answer: inactive

Question: Which results are given for `CC(=O)[C@@H]1COC(=O)[C@H]1C`?
Answer: Activity (N2a [1]): Active; Activity (N2a [2]): inactive
